Data taken from ChEMBL document CHEMBL4184212, “Design, synthesis and evaluation against Chikungunya virus of novel small-molecule antiviral agents” (Bioorg Med Chem, 2018).

Legend:
[1] = Cytotoxicity against African green monkey Vero cells assessed as decrease in cell viability after 5 days by MTS/PMS method; type: cell-based; details: chlorocebus sabaeus
Method in brief: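 Uninfected Vero cells in MEM Rega-3 with 2% FBS were treated with compound alongside the antiviral assay. Metabolic activity was read by MTS/PMS, and wells were checked microscopically for morphology changes. CC50 is the concentration reducing metabolic activity by 50%, found by logarithmic interpolation. Values are the mean of ≥3 independent experiments.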

[2] = tested on: Chikungunya virus; experiment: Antiviral activity against Chikungunya virus Indian Ocean 889 infected in African green monkey Vero cells assessed as inhibition of virus-induced cytopathic effect after 5 days by MTS/PMS method; type: functional, organism-based; details: Indian Ocean 889, Vero, 120 h
[3] = Selectivity index, ratio of CC50 for African green monkey Vero cells to EC50 for Chikungunya virus Indian Ocean 889 infected in African green monkey Vero cells; type: toxicity; details: read-out: Ratio CC50/EC50

SMILES	CC50 at 120 h [1]	EC50 [2]	EC90 [2]	selectivity ratio [3]
CC(C)(C)c1ccc(/C=C/C(=O)N/N=C/c2ccc(-c3ccccc3)cc2)cc1	20.1 µM			
CC(C)(C)c1ccc(/C=C/C(=O)NCc2ccc(-c3ccccc3)cc2)cc1	4.3 µM	2.9 µM	> 271 µM	
C/C(=N\NC(=O)/C=C/c1ccc(C(C)(C)C)cc1)c1cnccn1	> 310 µM	103 µM	122 µM	1.2
CC(C)(C)c1ccc(CCC(=O)N/N=C/c2ccc(O)cc2)cc1		36.4 µM		
CCN(CC)CCCC(C)Nc1ccnc2cc(Cl)ccc12 (centres undefined) [CHLOROQUINE]	89 µM		21 µM	
C/C(=N\NC(=O)/C=C/c1ccc(C(C)(C)C)cc1)c1ccc(C2CCCCC2)cc1		> 248 µM	> 248 µM	
COc1ccc(/C(C)=N/NC(=O)/C=C/c2ccc(C(C)(C)C)cc2)cc1OC		> 263 µM	> 263 µM	
CCOc1ccc(/C=N/NC(=O)/C=C/c2ccc(C)cc2)cc1OCC	> 284 µM	113 µM	> 284 µM	> 2.5
Cc1ccc(/C=N/NC(=O)/C=C/c2ccc(C(C)(C)C)cc2)cc1	124 µM	5.8 µM	10 µM	21.4
C/C(=N\NC(=O)/C=C/c1ccccc1)c1ccc(C2CCCCC2)cc1		> 289 µM	> 289 µM	
CC(C)c1ccc(/C=N/NC(=O)/C=C/c2ccc(C(C)(C)C)cc2)cc1	7.4 µM	2.1 µM		3.5
CC(C)(C)c1ccc(/C=C/C(=O)NCc2ccc(C(F)(F)F)cc2)cc1	115 µM	125 µM	47.9 µM	0.9
CC(C)(C)c1ccc(/C=C/C(=O)N/N=C/c2ccc(C(C)(C)C)cc2)cc1		> 276 µM	> 276 µM	
CCOc1ccc(/C=N/NC(=O)CCc2ccccc2)cc1OCC		> 294 µM	> 294 µM	
C/C(=N\NC(=O)[C@@H]1C[C@H]1c1ccccc1)c1ccc(C2CCCCC2)cc1	101 µM	32 µM	44 µM	3.1
O=C(CCc1ccccc1)N/N=C/c1ccc(C2CCCCC2)cc1		> 96 µM	> 96 µM	
CC(C)(C)c1ccc([C@@H]2C[C@H]2C(=O)N/N=C/c2ccc(O)cc2)cc1		2.7 µM	3.8 µM	
CC(C)(C)c1ccc(/C=C/C(=O)N/N=C/c2ccc([N+](=O)[O-])cc2)cc1		> 285 µM	> 285 µM	
CCOc1ccc(/C=N/NC(=O)[C@@H]2C[C@H]2c2ccc(C(C)(C)C)cc2)cc1OCC	72 µM	5 µM	6.4 µM	14

SMILES	CC50 at 120 h [1]	EC50 [2]	EC90 [2]	selectivity ratio [3]
CCOc1ccc(/C=N/NC(=O)/C=C/c2ccc(C(C)(C)C)cc2)cc1OCC	101 µM		11 µM	32
C/C(=N\NC(=O)/C=C/c1ccc(C(C)(C)C)cc1)c1ccc(Cl)cc1		> 282 µM	> 282 µM	
C/C(=N\NC(=O)CCc1ccc(C(C)(C)C)cc1)c1ccc(C2CCCCC2)cc1		> 82.4 µM	> 82.4 µM	
O=C(N/N=C/c1ccc(O)cc1)[C@@H]1C[C@H]1c1ccccc1	15 µM	6.4 µM	8.7 µM	2.3
O=C(/C=C/c1ccccc1)NCc1ccc(C(F)(F)F)cc1		> 246 µM	> 246 µM	
Cc1ccc(/C=N/NC(=O)CCc2ccccc2)cc1		> 375 µM	> 375 µM	
Cc1ccc(/C=C/C(=O)N/N=C/c2ccc(C)cc2)cc1		> 359 µM	> 359 µM	
Cc1ccc(/C=N/NC(=O)/C=C/c2ccccc2)cc1	84.4 µM	93.3 µM	> 284 µM	0.9
Cc1ccc(/C=N/NC(=O)[C@@H]2C[C@H]2c2ccc(C(C)(C)C)cc2)cc1		6.6 µM		
O=C(CCc1ccccc1)N/N=C/c1ccc(O)cc1		> 373 µM	> 373 µM	
COc1ccc(/C=N/NC(=O)/C=C/c2ccc(C(C)(C)C)cc2)cc1	117 µM	5.9 µM	38.8 µM	19.8
CC(C)(C)c1ccc(/C=C/C(=O)N/N=C/c2ccc(O)cc2)cc1	7.3 µM			
CC(C)(C)c1ccc([C@@H]2C[C@H]2C(=O)N/N=C/c2ccc(C(F)(F)F)cc2)cc1	30 µM	14 µM	19 µM	2.1
CCOc1ccc(/C=N/NC(=O)CCc2ccc(C(C)(C)C)cc2)cc1OCC		> 11 µM	> 11 µM	
COc1ccc(/C(C)=N/NC(=O)[C@@H]2C[C@H]2c2ccccc2)cc1	72 µM	5.6 µM	12 µM	13
Cc1ccc(/C=N/NC(=O)CCc2ccc(C(C)(C)C)cc2)cc1		> 100 µM	> 100 µM	
C/C(=N\NC(=O)/C=C/c1ccc(C(C)(C)C)cc1)c1ccc(-c2ccccc2)cc1		> 252 µM	> 252 µM	
CC(C)(C)c1ccc(/C=C/C(=O)N/N=C/c2ccccc2)cc1	22.1 µM	5.8 µM	87.5 µM	3.8
O=C(/C=C/c1ccccc1)NCc1ccc(-c2ccccc2)cc1		> 319 µM	> 319 µM	
